Data published in ChEMBL document CHEMBL1153921, “Design, synthesis, and biological evaluation of novel 1-(1H-1,2,4-triazole-1-yl)-2-(2,4-difluorophenyl)-3-substituted benzylamino-2-propanols” (2009).
Converted amounts (≈) assume the structure as drawn.

Experiments:
Type in all cases: functional
Pichia kudriavzevii = test: Antimicrobial activity against Candida krusei by micro-broth dilution method
Summary of the method: (§1)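 Clinical isolates. Tested by broth microdilution in 96-well plates following NCCLS M27-A2. MIC80, the minimum concentration inhibiting growth by 80%, was recorded. Marketed reference antifungals were included as positive controls.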

Candida albicans = test: Antimicrobial activity against Candida albicans by micro-broth dilution method
Summary of the method: (§2)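 ATCC standard strains. Broth microdilution in 96-well plates following NCCLS M27-A2 (reference broth dilution method for yeasts). Endpoint is MIC80, the lowest concentration giving 80% growth inhibition. Marketed reference antifungals ran alongside as positive controls.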

Cryptococcus neoformans = test: Antimicrobial activity against Cryptococcus neoformans by micro-broth dilution method; summary of the method: as §2
Candida parapsilosis = test: Antimicrobial activity against Candida parapsilosis by micro-broth dilution method; settings: Lodderomyces parapsilosis; summary of the method: as §1
Candida tropicalis = test: Antimicrobial activity against Candida tropicalis by micro-broth dilution method; summary of the method: as §1
Trichophyton rubrum = test: Antimicrobial activity against Trichophyton rubrum by micro-broth dilution method; summary of the method: as §1
Nannizzia gypsea = test: Antimicrobial activity against Microsporum gypseum by micro-broth dilution method; summary of the method: as §1
Aspergillus fumigatus = test: Antimicrobial activity against Aspergillus fumigatus by micro-broth dilution method; summary of the method: as §1

SMILES	MIC80 (Pichia kudriavzevii)	MIC80 (Candida albicans)	MIC80 (Cryptococcus neoformans)	MIC80 (Candida parapsilosis)	MIC80 (Candida tropicalis)	MIC80 (Trichophyton rubrum)	MIC80 (Nannizzia gypsea)	MIC80 (Aspergillus fumigatus)
CCCCN(Cc1cccc(F)c1)CC(O)(Cn1cncn1)c1ccc(F)cc1F (stereo not drawn)	1 µg/mL (≈ 2.39 µM)	0.0156 µg/mL (≈ 0.0373 µM)	0.25 µg/mL (≈ 0.597 µM)	0.25 µg/mL (≈ 0.597 µM)	0.25 µg/mL (≈ 0.597 µM)	1 µg/mL (≈ 2.39 µM)	0.0625 µg/mL (≈ 0.149 µM)	> 64 µg/mL
CCCCN(Cc1ccc(F)cc1)CC(O)(Cn1cncn1)c1ccc(F)cc1F (stereo not drawn)	1 µg/mL (≈ 2.39 µM)	0.25 µg/mL (≈ 0.597 µM)	0.25 µg/mL (≈ 0.597 µM)	0.0625 µg/mL (≈ 0.149 µM)	0.25 µg/mL (≈ 0.597 µM)	1 µg/mL (≈ 2.39 µM)	0.0156 µg/mL (≈ 0.0373 µM)	> 64 µg/mL
CC(C)N(Cc1ccc(Cl)cc1Cl)CC(O)(Cn1cncn1)c1ccc(F)cc1F (stereo not drawn)	1 µg/mL (≈ 2.2 µM)	0.25 µg/mL (≈ 0.549 µM)	16 µg/mL (≈ 35.1 µM)	1 µg/mL (≈ 2.2 µM)	1 µg/mL (≈ 2.2 µM)	0.25 µg/mL (≈ 0.549 µM)	1 µg/mL (≈ 2.2 µM)	> 64 µg/mL
CCCCN(Cc1ccc(CC)cc1)CC(O)(Cn1cncn1)c1ccc(F)cc1F (stereo not drawn)	1 µg/mL (≈ 2.33 µM)	0.0039 µg/mL (≈ 0.0091 µM)	0.25 µg/mL (≈ 0.583 µM)	4 µg/mL (≈ 9.33 µM)	1 µg/mL (≈ 2.33 µM)	4 µg/mL (≈ 9.33 µM)	1 µg/mL (≈ 2.33 µM)	> 64 µg/mL
CCCCN(Cc1ccccc1)CC(O)(Cn1cncn1)c1ccc(F)cc1F (stereo not drawn)	0.25 µg/mL (≈ 0.624 µM)	0.0625 µg/mL (≈ 0.156 µM)	0.0625 µg/mL (≈ 0.156 µM)	0.0625 µg/mL (≈ 0.156 µM)	0.0625 µg/mL (≈ 0.156 µM)	0.25 µg/mL (≈ 0.624 µM)	0.0156 µg/mL (≈ 0.039 µM)	> 64 µg/mL
CCCCN(Cc1ccccc1F)CC(O)(Cn1cncn1)c1ccc(F)cc1F (stereo not drawn)	0.25 µg/mL (≈ 0.597 µM)	0.0625 µg/mL (≈ 0.149 µM)	0.25 µg/mL (≈ 0.597 µM)	0.25 µg/mL (≈ 0.597 µM)	0.25 µg/mL (≈ 0.597 µM)	1 µg/mL (≈ 2.39 µM)	0.25 µg/mL (≈ 0.597 µM)	16 µg/mL (≈ 38.2 µM)
CCCCN(Cc1ccccc1Cl)CC(O)(Cn1cncn1)c1ccc(F)cc1F (stereo not drawn)	1 µg/mL (≈ 2.3 µM)	1 µg/mL (≈ 2.3 µM)	0.25 µg/mL (≈ 0.575 µM)	0.25 µg/mL (≈ 0.575 µM)	0.25 µg/mL (≈ 0.575 µM)	1 µg/mL (≈ 2.3 µM)	0.25 µg/mL (≈ 0.575 µM)	> 64 µg/mL
CCCCN(Cc1ccc(Br)cc1)CC(O)(Cn1cncn1)c1ccc(F)cc1F (stereo not drawn)	1 µg/mL (≈ 2.09 µM)	4 µg/mL (≈ 8.34 µM)	0.25 µg/mL (≈ 0.522 µM)	0.25 µg/mL (≈ 0.522 µM)	1 µg/mL (≈ 2.09 µM)	0.25 µg/mL (≈ 0.522 µM)	1 µg/mL (≈ 2.09 µM)	> 64 µg/mL
CCCCN(Cc1ccc(C)cc1)CC(O)(Cn1cncn1)c1ccc(F)cc1F (stereo not drawn)	1 µg/mL (≈ 2.41 µM)	4 µg/mL (≈ 9.65 µM)	0.25 µg/mL (≈ 0.603 µM)	1 µg/mL (≈ 2.41 µM)	1 µg/mL (≈ 2.41 µM)	1 µg/mL (≈ 2.41 µM)	0.25 µg/mL (≈ 0.603 µM)	> 64 µg/mL
CCCCN(Cc1ccc(Cl)cc1)CC(O)(Cn1cncn1)c1ccc(F)cc1F (stereo not drawn)	1 µg/mL (≈ 2.3 µM)	1 µg/mL (≈ 2.3 µM)	1 µg/mL (≈ 2.3 µM)	1 µg/mL (≈ 2.3 µM)	1 µg/mL (≈ 2.3 µM)	1 µg/mL (≈ 2.3 µM)	1 µg/mL (≈ 2.3 µM)	> 64 µg/mL
CCCCN(Cc1ccccc1Br)CC(O)(Cn1cncn1)c1ccc(F)cc1F (stereo not drawn)	1 µg/mL (≈ 2.09 µM)	1 µg/mL (≈ 2.09 µM)	0.25 µg/mL (≈ 0.522 µM)	0.25 µg/mL (≈ 0.522 µM)	0.25 µg/mL (≈ 0.522 µM)	1 µg/mL (≈ 2.09 µM)	0.25 µg/mL (≈ 0.522 µM)	> 64 µg/mL
CCCCN(Cc1ccc(Cl)cc1Cl)CC(O)(Cn1cncn1)c1ccc(F)cc1F (stereo not drawn)	16 µg/mL (≈ 34.1 µM)	0.0039 µg/mL (≈ 0.00831 µM)	1 µg/mL (≈ 2.13 µM)	4 µg/mL (≈ 8.52 µM)	1 µg/mL (≈ 2.13 µM)	16 µg/mL (≈ 34.1 µM)	0.25 µg/mL (≈ 0.533 µM)	> 64 µg/mL
CCCCN(Cc1cccc(Cl)c1)CC(O)(Cn1cncn1)c1ccc(F)cc1F (stereo not drawn)	1 µg/mL (≈ 2.3 µM)	1 µg/mL (≈ 2.3 µM)	0.25 µg/mL (≈ 0.575 µM)	0.25 µg/mL (≈ 0.575 µM)	1 µg/mL (≈ 2.3 µM)	1 µg/mL (≈ 2.3 µM)	0.25 µg/mL (≈ 0.575 µM)	> 64 µg/mL
CCCCN(Cc1ccccc1C)CC(O)(Cn1cncn1)c1ccc(F)cc1F (stereo not drawn)	1 µg/mL (≈ 2.41 µM)	1 µg/mL (≈ 2.41 µM)	0.25 µg/mL (≈ 0.603 µM)	0.25 µg/mL (≈ 0.603 µM)	0.25 µg/mL (≈ 0.603 µM)	1 µg/mL (≈ 2.41 µM)	0.0156 µg/mL (≈ 0.0376 µM)	> 64 µg/mL
CCCCN(Cc1ccc([N+](=O)[O-])cc1)CC(O)(Cn1cncn1)c1ccc(F)cc1F (stereo not drawn)	1 µg/mL (≈ 2.24 µM)	0.0156 µg/mL (≈ 0.035 µM)	0.0625 µg/mL (≈ 0.14 µM)	0.25 µg/mL (≈ 0.561 µM)	0.0625 µg/mL (≈ 0.14 µM)	0.25 µg/mL (≈ 0.561 µM)	0.0625 µg/mL (≈ 0.14 µM)	> 64 µg/mL
C[C@@H]1[C@H](O)[C@@H](C)/C=C/C=C/C=C/C=C/C=C/C=C/C=C/[C@H](O[C@@H]2O[C@H](C)[C@@H](O)[C@H](N)[C@@H]2O)C[C@@H]2O[C@](O)(C[C@@H](O)C[C@@H](O)[C@H](O)CC[C@@H](O)C[C@@H](O)CC(=O)O[C@H]1C)C[C@H](O)[C@H]2C(=O)O [AMPHOTERICIN B]	2 µg/mL (≈ 2.16 µM)	2 µg/mL (≈ 2.16 µM)	2 µg/mL (≈ 2.16 µM)	2 µg/mL (≈ 2.16 µM)	2 µg/mL (≈ 2.16 µM)	2 µg/mL (≈ 2.16 µM)	2 µg/mL (≈ 2.16 µM)	64 µg/mL (≈ 69.3 µM)
OC(Cn1cncn1)(Cn1cncn1)c1ccc(F)cc1F [FLUCONAZOLE]	4 µg/mL (≈ 13.1 µM)	0.5 µg/mL (≈ 1.63 µM)	1 µg/mL (≈ 3.27 µM)	1 µg/mL (≈ 3.27 µM)	1 µg/mL (≈ 3.27 µM)	4 µg/mL (≈ 13.1 µM)	0.25 µg/mL (≈ 0.816 µM)	> 64 µg/mL
CCC(C)n1ncn(-c2ccc(N3CCN(c4ccc(OCC5COC(Cn6cncn6)(c6ccc(Cl)cc6Cl)O5)cc4)CC3)cc2)c1=O (stereo not drawn) [ITRACONAZOLE]	0.5 µg/mL (≈ 0.709 µM)	0.0625 µg/mL (≈ 0.0886 µM)	0.125 µg/mL (≈ 0.177 µM)	0.125 µg/mL (≈ 0.177 µM)	0.125 µg/mL (≈ 0.177 µM)	0.125 µg/mL (≈ 0.177 µM)	0.0625 µg/mL (≈ 0.0886 µM)	0.5 µg/mL (≈ 0.709 µM)
CC(=O)N1CCN(c2ccc(OCC3COC(Cn4ccnc4)(c4ccc(Cl)cc4Cl)O3)cc2)CC1 (stereo not drawn) [KETOCONAZOLE]	0.25 µg/mL (≈ 0.47 µM)	0.0156 µg/mL (≈ 0.0294 µM)	0.0625 µg/mL (≈ 0.118 µM)	0.0625 µg/mL (≈ 0.118 µM)	0.0625 µg/mL (≈ 0.118 µM)	0.0625 µg/mL (≈ 0.118 µM)	0.0156 µg/mL (≈ 0.0294 µM)	1 µg/mL (≈ 1.88 µM)
CN(C/C=C/C#CC(C)(C)C)Cc1cccc2ccccc12 [TERBINAFINE]	16 µg/mL (≈ 54.9 µM)	4 µg/mL (≈ 13.7 µM)	1 µg/mL (≈ 3.43 µM)	0.25 µg/mL (≈ 0.858 µM)	0.0625 µg/mL (≈ 0.214 µM)	0.0625 µg/mL (≈ 0.214 µM)	4 µg/mL (≈ 13.7 µM)	0.0625 µg/mL (≈ 0.214 µM)
C[C@@H](c1ncncc1F)[C@](O)(Cn1cncn1)c1ccc(F)cc1F [VORICONAZOLE]	0.0625 µg/mL (≈ 0.179 µM)	0.0156 µg/mL (≈ 0.0447 µM)	0.0156 µg/mL (≈ 0.0447 µM)	0.0039 µg/mL (≈ 0.0112 µM)	0.0039 µg/mL (≈ 0.0112 µM)	0.0625 µg/mL (≈ 0.179 µM)	0.0039 µg/mL (≈ 0.0112 µM)	0.25 µg/mL (≈ 0.716 µM)
